DSG3 Ab inh: human desmoglein-3 autoantibody binding inhibition. DSG3-coupled beads, scFv-anti-DSG3-GFP binding, flow cytometry; stronger effect = lower value. binding (percent of control), % at 10 µM. actives 0.48% (n = 310,000);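 active = binding more than 3 SD below its plate's average and above zero; inconclusive = below that plate limit but binding exactly zero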;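 note: hits lower antibody fragment binding to DSG3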
Target sequence (P32926 whole entry, looked up, the tested form may be a part): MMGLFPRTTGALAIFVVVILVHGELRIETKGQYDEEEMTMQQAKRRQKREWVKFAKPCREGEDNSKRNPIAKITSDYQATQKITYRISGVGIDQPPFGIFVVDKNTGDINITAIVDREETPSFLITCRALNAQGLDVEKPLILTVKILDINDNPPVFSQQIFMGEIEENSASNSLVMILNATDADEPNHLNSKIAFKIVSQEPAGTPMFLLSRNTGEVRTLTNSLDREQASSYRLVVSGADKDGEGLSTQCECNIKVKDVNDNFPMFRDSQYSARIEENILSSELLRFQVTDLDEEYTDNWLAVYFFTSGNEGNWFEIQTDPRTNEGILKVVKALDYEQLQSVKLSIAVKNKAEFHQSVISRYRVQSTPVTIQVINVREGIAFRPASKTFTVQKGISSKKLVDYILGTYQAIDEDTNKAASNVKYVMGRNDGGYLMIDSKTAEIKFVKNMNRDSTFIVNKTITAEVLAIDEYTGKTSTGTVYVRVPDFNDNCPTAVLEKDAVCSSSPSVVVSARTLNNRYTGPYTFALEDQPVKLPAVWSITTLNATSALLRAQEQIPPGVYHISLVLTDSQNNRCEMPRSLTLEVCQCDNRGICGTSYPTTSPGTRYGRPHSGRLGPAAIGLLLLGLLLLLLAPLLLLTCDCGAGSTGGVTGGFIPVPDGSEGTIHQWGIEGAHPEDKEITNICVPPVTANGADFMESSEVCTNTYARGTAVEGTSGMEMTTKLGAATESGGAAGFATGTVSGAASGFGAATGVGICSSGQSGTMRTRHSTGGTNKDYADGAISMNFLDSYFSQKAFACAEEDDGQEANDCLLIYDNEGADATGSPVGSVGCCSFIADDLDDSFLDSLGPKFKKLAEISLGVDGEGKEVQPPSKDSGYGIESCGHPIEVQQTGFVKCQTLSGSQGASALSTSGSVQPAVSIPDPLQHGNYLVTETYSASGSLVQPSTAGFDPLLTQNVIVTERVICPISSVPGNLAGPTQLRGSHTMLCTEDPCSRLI
Granule exo inh: blocks lytic granule exocytosis | TALL-104 LAMP-1 surface exposure, flow cytometry; cells stimulated with thapsigargin and PMA | AID 651702 | inhibition, % at 10 µM | actives 0.66% (n = 360,000);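 active = inhibition above about 55%, limit read from the data; inconclusive = no clear call, values can overlap the other calls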
Cardio protect: modulators protecting cardiomyocytes from myocardial damage. H9c2 cardiomyocytes, H2O2 injury protection, ATPLite, 2 h. protection from H2O2 cell death, % at 20 µM. actives 0.63% (n = 360,000). AID 588492;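 active = compounds giving at least 50% protection of heart cells from peroxide-induced death in the single-dose screen, raw or plate-pattern-corrected value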
Myeloid diff 2: myeloid differentiation induction. ER-HoxA9 myeloid progenitors, lysozyme-GFP differentiation, flow cytometry. calls only at 10 µM. actives 1% (n = 360,000). AID 624256;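 active = normalized GFP-positive differentiation at or above the plate's own cutoff, the solvent-only control mean plus 3 SD; inconclusive = no clear call, values can overlap the other calls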;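 note: cells exposed to compound for four days before flow analysis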
HNF4A DNA FP: change in binding of human HNF4 alpha to DNA | HNF4a-FITC DNA binding, fluorescence polarization, 1 h | AID 1224865 | actives 0.3% (n = 360,000) | activity change, % at 10 µM; in the data active = activity change above about 30%, passing the limit was not always enough
SENP1 inh: inhibitors of human SENP1 SUMO protease catalytic domain; inhibition, % at 10 µM; recombinant SENP1 catalytic domain, CyPet-SUMO1-YPet FRET cleavage; actives 0.21% (n = 360,000); Q9P0U3; AID 624204;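 active = inhibition at least 30% at 10 µM, raw YFP signal under a set limit, fluorescence ratio 0.5 to 1.5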
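Material – human SENP1 catalytic domain · Input – SENP1 enzyme, 20 pM final · Compound dosing – single concentration of 10 µM compound, 0.5% DMSO final · Timing – enzyme reaction for 50 min at room temperature, dark · Measured by – FRET fluorescence in CFP and YFP emission channels · Control set – no-enzyme wells low, DMSO-plus-enzyme wells high control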
A number is an active result; i = inactive; ? = inconclusive; nt = no result given; + = active, no number. In the library only some 3% were active in any assay of this set; here they are far more common.

SMILES	DSG3 Ab inh	Granule exo inh	Cardio protect	Myeloid diff 2	HNF4A DNA FP	SENP1 inh
CN1C(=O)C(C)(C)c2cc(S(=O)(=O)N3CCC(C(=O)NCc4ccccc4Cl)CC3)ccc21	i	i	i	i	i	i
COc1ccccc1Nc1nc2c(C)cccc2cc1C#N	i	i	i	i	i	i
COc1ccc(CCN(C)C(=O)c2cc(-c3ccc(C)cc3)nc3ccccc23)cc1OC	?	i	i	?	i	i
O=C(CCN1C(=O)CSc2ccccc21)Nc1ccc(OC(F)(F)F)cc1	i	i	i	i	i	i
COc1ccc(/C=N/Nc2cc(C)nc3c(C)cccc23)cc1	i	i	i	?	i	i
O=C(Cn1cnc([N+](=O)[O-])n1)N/N=C/c1ccccc1O	i	i	64	i	i	i
COc1ccc(C2=NS(=O)(=O)N(C)C(C(=O)N3CCc4ccccc4C3)=C2)cc1OC	i	i	i	+	i	i
CC(C)Oc1ccc(/C(O)=C2/C(=O)C(=O)N(CCN(C)C)C2c2cccs2)cc1 (centres undefined)	i	i	i	i	i	i
Cc1c(-c2ccc(F)cc2)nc(N)c(C#N)c1-c1ccco1	i	i	i	i	39	i
O=C1NC[C@H](Cc2ccccc2)N(C[C@H]2CCCN2C[C@H](Cc2ccc(O)cc2)N2C[C@H](Cc3ccc(O)cc3)N(CC3CCCCCC3)C(=O)C2=O)C1=O	i	i	i	i	i	i
CCOC(=O)c1c(NC(=O)CC2Nc3ccccc3NC2=O)sc(C)c1C (centres undefined)	i	i	i	i	52	i
O=C(c1cnc(Cl)c(Cl)c1)N1CCN(S(=O)(=O)c2cccs2)CC1	i	i	i	i	i	i
COc1ccc(C2=NS(=O)(=O)N(C)C(C(=O)NCc3ccc4c(c3)OCO4)=C2)cc1OC	63	i	i	i	i	i
COc1cc2c3nnc(-c4ccc(F)cc4)c-3cn(Cc3ccc(C)cc3)c2cc1OC	i	i	i	+	i	i
Cc1nnc(C)n1/N=C/c1cc(Br)ccc1O	i	i	66	nt	i	i
Cc1[nH]c2ccccc2c1C(=O)C(C)OC(=O)c1ccc(NC(=O)CC#N)cc1 (centres undefined)	i	i	i	+	i	i
CC1CCCCN1c1nc(-c2ccncc2)nc2ccccc12 (centres undefined)	i	i	i	+	i	i
Cc1ccsc1/C=C/C1=Cc2c(sc(NC(=O)CSc3n[nH]c(N)n3)c2C#N)C(C)(C)C1	70	101	i	i	i	i
CC(=O)c1ccc(N2CCN(C(=O)c3cc(-c4ccncc4)nc4ccc(Cl)cc34)CC2)cc1	nt	i	i	i	i	i
COCCn1c(SCC(=O)N(C)c2c(N)n(Cc3ccccc3)c(=O)[nH]c2=O)nnc1-c1cccc(C)c1	i	i	i	i	i	i
CC(=O)NN1C(=O)/C(=C\c2ccc(Br)o2)SC1=S	i	i	i	i	i	55
O=S(=O)(NCc1nnnn1-c1ccc(F)cc1)c1ccc(F)cc1	i	i	i	i	i	i
O=c1c2c([N+](=O)[O-])cc([N+](=O)[O-])cc2sn1Cc1ccccc1	36.9	i	i	i	i	i
CC(=O)Nc1cc(-c2ccc(C(=O)NC3CC3)cc2)cn2c(-c3cccc(C(C)=O)c3)cnc12	nt	i	50	i	i	i
COC(=O)[C@@]1(Cc2ccc(OC)cc2)[C@@H]2C(=CC(=O)[C@H]2CC(=O)C(=O)N2CCCC2)CN1C(=O)c1ccccc1	i	i	i	+	i	i
SMILES	DSG3 Ab inh	Granule exo inh	Cardio protect	Myeloid diff 2	HNF4A DNA FP	SENP1 inh
O=C(CCn1nc(-c2ccccc2)ccc1=O)N1CCN(c2ccccc2)CC1	i	i	i	i	i	i
O=C(COC(=O)COc1ccccc1)NCCC1=CCCCC1	i	i	i	i	i	i
O=C(Cn1cnc2c(cnn2-c2ccccc2)c1=O)N1CCN(c2ccc(F)cc2)CC1	86.5	i	i	i	i	i
O=C1N[C@@H](Cc2ccccc2)COC(=O)[C@@H](Cc2ccc(F)cc2)CC/C=C/C[C@H]1CC(=O)N(CCO)Cc1ccccc1	i	i	i	?	i	i
CCN(Cc1ccncc1)Cc1nc(Cc2ccccc2Cl)no1	i	i	i	i	i	i
COC(=O)c1cc(S(=O)(=O)N2CCCCC2)ccc1N1CCOCC1	i	i	i	nt	i	i
COC(=O)c1c(-c2ccc(OC)cc2)sc2ccc(N3CCOCC3)cc12	66.3	i	i	i	i	i
O=C(COC(=O)/C=C/c1ccccc1)Nc1ccc2c(c1)OCCO2	-4.7	i	i	i	i	i
COc1cc(-c2cc(NC(C)=O)c3ncc(-c4cc(OC)c(OC)c(OC)c4)n3c2)cc(OC)c1OC	nt	i	66	i	i	i
CC1(C)Cc2nc3sc4c(=O)[nH]cnc4c3cc2CS1	80	i	i	i	i	i
Cc1nnc(C)n1/N=C/c1cc(Br)cc(Br)c1O	nt	i	78	i	i	i
O=C(NC(=S)Nc1ccccc1)c1ccc(-c2ccccc2)cc1	i	i	i	i	i	i
CCc1nc2c(OCc3ccccc3)cccn2c1N(C)C(C)=O	nt	i	i	i	i	i
COC(=O)c1ccccc1CSc1nsc(/C=C/N(C)C)c1C#N	i	i	i	i	55	i
O=C1NC[C@H](c2ccccc2)OC(=O)[C@H](Cc2ccc(F)cc2)CC/C=C/C[C@H]1CC(=O)N(CCO)Cc1ccccc1	i	i	52	i	i	i
COc1cccc(CN(C)C(=O)C2CCN(S(=O)(=O)c3cccs3)CC2)c1OC	i	i	i	i	i	i
OCCN1CCN(c2ncnc3c2ncn3[C@H]2CN(Cc3ccc4c(c3)OCO4)C[C@@H](CO)O2)CC1	nt	i	i	i	i	i
Cc1cc(C)c(C#N)c(SCCS(=O)(=O)c2ccc(C(C)(C)C)cc2)n1	i	i	i	+	i	i
O=C(Nc1ccccc1)c1cccc(N2C(=O)C3C4C=CC(C4)C3C2=O)c1 (centres undefined)	i	i	i	nt	i	i
NS(=O)(=O)c1ccc(NC(=S)N2CCN(c3ccc(Cl)c(Cl)c3)CC2)cc1	53	i	i	i	i	i
CC(C)NS(=O)(=O)c1ccc(NC(=S)NC(=O)c2ccc(-c3ccccc3)cc2)cc1	i	i	i	i	i	i
Nn1c(-c2ccccc2)cc(-c2ccccc2)cc1=O	i	i	i	i	i	i
O=C(N[C@H]1C/C=C\C[C@@H](CC(=O)N(CCO)Cc2ccccc2)C(=O)NC[C@H](c2ccccc2)OC1=O)OCC1c2ccccc2-c2ccccc21	i	i	i	+	i	i
COc1cccc(-c2nc(CS(=O)CC(=O)NC3CCCCC3)c(C)o2)c1 (centres undefined)	55	i	i	i	i	i
C=CCn1c(O)c(N=NC(=S)Nc2ccc(OC)cc2)c2ccccc21	i	i	56	i	i	i
